This is one part of a sample in which hits are shown more often than they occur.
XiGFP reactiv = activators of inactive X chromosome reactivation, primary screen, imaging, XiGFP fibroblasts, GFP high-content imaging, set 2 | XiGFP mouse fibroblasts, % GFP-positive cells imaging, 3 d; cells co-treated with 5-aza-dC sensitizer; scaled so ellipticine positive control = 100% | activation, % at 7.58 µM | 0.055% of 360,000 active;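 active means mean normalized replicate activation at least 10% and every replicate at or above 10%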;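 further: 0% = median of on-plate neutral control wells and 100% = ellipticine 6 µM median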
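material = 68-5-11 XiGFP fibroblast line | medium = DMEM plus 5-aza-dC sensitizer | schedule = 3 days compound exposure | benchmarks = positive control ellipticine, 6 µM final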
E-sel inducer = E-selectin induction in HUVECs, primary screen, imaging, HUVEC, immunofluorescence imaging, single point | 0.37% of 260,000 active | AID 686992, 2013 | normalized: neutral wells 0, TNF-alpha wells 100 | activation, % at 7.58 µM | P16581;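 active means mean E-selectin-positive cell signal at least 10% of the positive control, reached in at least 60% of replicates, without over 20% cell loss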
Target sequence (P16581 whole entry, looked up): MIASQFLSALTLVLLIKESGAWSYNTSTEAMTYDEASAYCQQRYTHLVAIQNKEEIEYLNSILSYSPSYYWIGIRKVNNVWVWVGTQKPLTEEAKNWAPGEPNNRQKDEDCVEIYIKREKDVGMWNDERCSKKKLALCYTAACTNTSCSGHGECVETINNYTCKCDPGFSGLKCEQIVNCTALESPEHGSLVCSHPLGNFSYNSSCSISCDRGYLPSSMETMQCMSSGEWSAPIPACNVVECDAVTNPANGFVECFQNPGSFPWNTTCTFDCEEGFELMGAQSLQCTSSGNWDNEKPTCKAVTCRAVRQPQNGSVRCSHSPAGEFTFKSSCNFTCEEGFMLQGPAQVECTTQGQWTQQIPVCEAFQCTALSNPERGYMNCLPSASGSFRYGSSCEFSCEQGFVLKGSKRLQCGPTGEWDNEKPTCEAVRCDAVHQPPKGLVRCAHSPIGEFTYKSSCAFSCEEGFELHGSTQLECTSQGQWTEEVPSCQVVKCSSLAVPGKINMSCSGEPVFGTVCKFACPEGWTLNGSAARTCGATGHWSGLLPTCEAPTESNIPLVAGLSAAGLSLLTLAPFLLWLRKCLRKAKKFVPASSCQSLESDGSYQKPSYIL
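Assay system: HUVEC primary endothelial cells. Input: 3,000 HUVEC seeded per well. Doses: one compound dose added by pin transfer. Read-out basis: % PE-positive cells. Benchmarks: TNF-alpha high, DMSO low. Detection: immunofluorescence imaging. Buffer or medium: EGM-2, gelatin.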
The depositor's hits bear a star; . = no result given.

SMILES	XiGFP reactiv	E-sel inducer
COc1ccccc1NC(=O)Nc1ccc2c(c1)C(=O)N(C)C[C@H](OC)[C@H](C)CN(C)[C@H](C)CO2	-0.1	0.2
Cc1noc(C)c1S(=O)(=O)N(C)C[C@@H]1Oc2ccc(NC(=O)Nc3ccccc3)cc2CC(=O)N([C@@H](C)CO)C[C@@H]1C	-0.9	0.0
CC(=O)N1CC(=O)N2[C@H](CO)[C@@H](c3ccc(-c4ccc(C#N)cc4)cc3)[C@@H]2C1	0.7	.
CO[C@@H]1CN(C)C(=O)c2ccc(NC(=O)C3CC3)cc2OC[C@@H](C)N(CC2CCOCC2)C[C@@H]1C	-0.6	0.0
C[C@@H]1CN([C@H](C)CO)C(=O)c2cc(N(C)C)ccc2O[C@@H](C)CCCCO[C@H]1CN(C)S(=O)(=O)c1cn(C)cn1	0.2	0.0
COc1ccc(S(=O)(=O)Nc2ccc3c(c2)C(=O)N([C@H](C)CO)C[C@@H](C)[C@H](CN(C)Cc2ccc(Cl)c(Cl)c2)O3)cc1	-0.1	39.6*
O=C(CN1CCOCC1)NCC[C@@H]1CC[C@H](NC(=O)c2ccc3c(c2)OCO3)[C@@H](CO)O1	0.0	-0.2
Cc1noc(C)c1NC(=O)N(C)C[C@@H]1OCCCC[C@@H](C)Oc2ccc(NC(=O)NC(C)C)cc2C(=O)N([C@@H](C)CO)C[C@H]1C	0.0	0.0
COc1ccc2c3c(n(C)c2c1)[C@@H](CO)NCC31CCN(S(=O)(=O)c2ccccc2)CC1	0.2	.
O=C(c1ccc(Br)cc1)c1cc2ccc(O)cc2oc1=O	0.3	46.4*
CC(C)NC(=O)Nc1cccc2c1O[C@H](CN(C)Cc1ccncc1)[C@@H](C)CN([C@H](C)CO)C2=O	-0.1	80.6*
O=C(C1=COCCO1)N(Cc1nnc(-c2ccc(Cl)cc2)o1)C1CC1	0.0	.
CC(=O)NNC(=S)Nc1cccc(F)c1	0.1	51.3*
O=C(NCCc1ccccc1)C1C(=O)Nc2ccccc2C(=O)N1C1CCCCC1 (stereo not given)	0.1	207.3*
C[C@@H]1CCCCO[C@H](CN(C)S(C)(=O)=O)[C@H](C)CN([C@@H](C)CO)C(=O)c2cc(NC(=O)CCCN(C)C)ccc2O1	-0.9	0.2
COc1ccc2c3c(n(C)c2c1)[C@@H](CO)N(C(=O)Nc1ccc(F)cc1)CC31CCN(Cc2cccnc2)CC1	0.2	-0.2
C/C=C/c1ccc2c(c1)O[C@@H](CN(C)C(=O)CC)[C@H](C)CN([C@H](C)CO)S2(=O)=O	-1.2	0.1
CC(=O)N(C)C[C@@H]1Oc2ccccc2C(=O)N(C)C[C@@H]1C	0.3	.
C[C@@H]1CN([C@H](C)CO)C(=O)c2cc(NS(C)(=O)=O)ccc2O[C@@H]1CN(C)Cc1ccc(C(F)(F)F)cc1	-0.1	110.3*
COc1ccc(C(=O)Nc2cnc(NC(=O)c3cccs3)cc2C)cc1	0.4	33.3*
C[C@H](CO)N1C[C@H](C)[C@@H](CN(C)C(=O)Nc2ccc(C(F)(F)F)cc2)Oc2ccc(NC(=O)Cn3cnnn3)cc2CC1=O	-1.2	-7.4
CC(C)CC#Cc1ccc2c(c1)O[C@@H](CN(C)Cc1ccc(C(=O)O)cc1)[C@H](C)CN([C@@H](C)CO)S2(=O)=O	-1.0	-2.2
C[C@H]1CCCCO[C@H](CN(C)C(=O)C2CCCCC2)[C@@H](C)CN([C@@H](C)CO)C(=O)c2cc(NC(=O)Cc3ccccc3)ccc2O1	0.0	0.0
CN1/C(=C\C=C2/C(=O)Oc3ccccc3C2=O)C(C)(C)c2ccccc21	2.0	4.8
C[C@@H]1CN([C@H](C)CO)C(=O)Cc2cc(NC(=O)Cn3cnnn3)ccc2O[C@H]1CN(C)C(=O)Nc1ccc(C(F)(F)F)cc1	-1.2	32.3*
SMILES	XiGFP reactiv	E-sel inducer
Cc1ccc(-c2nc(CS(=O)CC(=O)NCCCN3CC(C)CC(C)C3)c(C)o2)cc1 (stereo not given)	21.8*	-0.1
C[C@@H]1CN([C@H](C)CO)C(=O)c2cccc(NC(=O)c3ccc(-c4nccs4)cc3)c2O[C@@H]1CN(C)CC1CC1	-1.2	0.1
COC(=O)c1cc(S(=O)(=O)NCC2CCN(CCc3cccs3)CC2)c[nH]1	0.2	226.3*
C[C@H](CO)N1C[C@H](C)[C@H](CN(C)S(=O)(=O)c2cn(C)cn2)Oc2ccc(NC(=O)CCCCCC(=O)Nc3ccccc3N)cc2C1=O	0.0	-2.9
C[C@H]1CN([C@@H](C)CO)C(=O)Cc2cc(NS(=O)(=O)c3ccccc3)ccc2O[C@H]1CN(C)Cc1ccc(C(F)(F)F)cc1	0.1	42.0*
CC(C)NC(=O)Nc1cccc2c1O[C@@H](CN(C)C)[C@@H](C)CN(C)C2=O	0.2	.
CCCC#Cc1ccc2c(c1)O[C@@H](CN(C)C(=O)c1ccncc1)[C@H](C)CN([C@@H](C)CO)S2(=O)=O	-0.9	118.2*
C[C@H]1COCc2cnnn2CC[C@H](Cc2ccccc2)C(=O)N1	0.3	.
CC(C)CC#Cc1ccc([C@@H]2[C@@H](CO)N3C(=O)CN(S(C)(=O)=O)C[C@H]23)cc1	0.1	.
Cc1ccc(NC(=O)c2cc(C)nn2-c2ccccc2)cc1	0.0	0.0

From PubChem
